Reference: ChEMBL document CHEMBL1165914, “Characterization of 4-methyl-2-oxo-1,2-dihydroquinolin-6-yl acetate as an effective antiplatelet agent” (2010)
Calls of active or inactive are those of the source. No cut-off for these calls is given here.

Key:
Homo sapiens [1] = species: Homo sapiens; assay: Inhibition of human platelet CRTAase assessed as inhibition of acetylation of glutathione S-transferase; parameters: concentration or dose not given beside the values; conditions: concentration not given here
Method in brief: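 Platelet lysate as enzyme source. Acetoxy substrate preincubated with CRTAase and GST in potassium phosphate buffer pH 6.5, 37 °C, 10 min; GSH and CDNB then added and absorbance read at 340 nm. Activity unit is % inhibition of GST activity; mean of five observations.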

Platelet [2] = assay: Antiplatelet activity in human platelet rich plasma assessed as inhibition of ADP-induced platelet aggregation measured for 6 mins by aggregometry; format: functional
Homo sapiens [3] = species: Homo sapiens; assay: Activation of human platelet NOS assessed as increase in nitric oxide level by flow cytometry
Method in brief: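 Platelets incubated with compounds, then intracellular NO measured by flow cytometry following the Imrich and Kobzik method.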

Platelet [4] = assay: Antiplatelet activity in human platelet rich plasma assessed as inhibition of arachidonic acid-induced platelet aggregation measured for 6 mins by aggregometry; format: functional
Rattus norvegicus [5] = assay: Ex vivo antiplatelet activity in Sprague-Dawley rat platelets assessed as inhibition of arachidonic acid-induced platelet aggregation at 133 umole/kg, po after 24 hrs by aggregometry; format: functional, organism-based
Method in brief: (§1)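 Rats dosed orally and killed 24 h later. Blood taken by cardiac puncture and centrifuged as for PRP/PPP preparation (180g 10 min; 2500g 10 min). ADP- or AA-induced aggregation then measured by light-transmittance aggregometry.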

Rattus norvegicus [6] = assay: Ex vivo antiplatelet activity in Sprague-Dawley rat platelets assessed as inhibition of ADP-induced platelet aggregation at 133 umole/kg, po after 24 hrs by aggregometry; format: functional, organism-based; method in brief: as §1
Rattus norvegicus [7] = assay: Inhibition of COX1 in po dosed Sprague-Dawley rat after 24 hrs by ELISA relative to control; format: functional
Rattus norvegicus [8] = assay: Inhibition of COX1 in po dosed Sprague-Dawley rat after 24 hrs by ELISA; format: functional, organism-based

inhibition (Homo sapiens [1]) | SMILES | inhibition (Platelet [2]) | further results
10% | CCOC(=O)Cn1c(=O)cc(C)c2ccc(OC(C)=O)cc21 | Active | –
13.2% | CCOC(=O)COc1cc(C)c2ccc(OC(C)=O)cc2n1 | inactive | –
0% | CCCCCCc1c(C)c2cccc(OC(C)=O)c2[nH]c1=O | – | –
28.6% | CCOC(=O)COc1cc(C)c2cc(OC(C)=O)ccc2n1 | inactive | –
31% | CC(=O)Oc1ccc2[nH]c(=O)cc(C)c2c1 | Active | Activity (Homo sapiens [3]): Active; inhibition (Platelet [4]): Active; inhibition (Rattus norvegicus [5]): Active; inhibition (Rattus norvegicus [6]): Active; fold change (FC) (Rattus norvegicus [7]): 3.5
12% | CC(=O)Oc1cccc2c(C)cc(=O)[nH]c12 | Active | Activity (Homo sapiens [3]): Active
26% | CCc1c(C)c2cc(OC(C)=O)ccc2[nH]c1=O | – | –
– | CC(=O)Oc1ccccc1C(=O)O | – | inhibition (Rattus norvegicus [5]): Active; inhibition (Rattus norvegicus [6]): Active; inhibition (Rattus norvegicus [8]): Active
2% | CCCCCCc1c(C)c2ccc(OC(C)=O)cc2[nH]c1=O | – | –
0% | Cc1cc(=O)[nH]c2ccc(O)cc12 | – | inhibition (Rattus norvegicus [5]): inactive; inhibition (Rattus norvegicus [6]): inactive; inhibition (Rattus norvegicus [8]): inactive
11.5% | CCc1c(C)c2cccc(OC(C)=O)c2[nH]c1=O | – | –
13% | CCc1c(C)c2ccc(OC(C)=O)cc2[nH]c1=O | – | –
13.2% | CC(=O)Oc1ccc2c(C)cc(=O)[nH]c2c1 | Active | Activity (Homo sapiens [3]): Active
23% | CCOC(=O)Cn1c(=O)cc(C)c2cc(OC(C)=O)ccc21 | Active | –
7% | CCCCCCc1c(C)c2cc(OC(C)=O)ccc2[nH]c1=O | – | –

SMILES | inhibition (Homo sapiens [1]) | inhibition (Platelet [2]) | further results
CC(=O)Oc1cc(=O)[nH]c2ccccc12 | 0% | – | –
